Measurements published in ChEMBL document CHEMBL3856250, “Discovery of 6-Fluoro-5-(R)-(3-(S)-(8-fluoro-1-methyl-2,4-dioxo-1,2-dihydroquinazolin-3(4H)-yl)-2-methylphenyl)-2-(S)-(2-hydroxypropan-2-yl)-2,3,4,9-tetrahydro-1H-carbazole-8-carboxamide (BMS-986142): A Reversible Inhibitor of Bruton's Tyrosine Kinase (BTK) Conformationally Constrained by Two …” (J Med Chem, 2016).
Activity calls are given as the source filed them. No cut-off for these calls is given here.

What was measured:
[1] = target: T1, Tyrosine-protein kinase BTK (Homo sapiens, UniProt Q06187)
Homo sapiens [2] = species on record: Homo sapiens; experiment: Selectivity ratio of IC50 for JAK2 (unknown origin) to IC50 for full length recombinant human His-tagged BTK expressed in baculovirus
[3] = target: T1, Tyrosine-protein kinase BTK; experiment: Inhibition of BTK in human Ramos-B cells assessed as suppression of BCR/anti-IgM-stimulated Ca2+ flux after 1 hr incubation in dark by FLIPR1 assay
[4] = Drug metabolism in mouse assessed as metabolite 13c formation at 10 mg/kg, iv or po; format: ADME, organism-based; conditions: in vivo
[5] = Cmax in mouse at 10 mg/kg, iv or po; format: ADME, organism-based; conditions: in vivo
[6] = AUC in mouse at 10 mg/kg; format: ADME, organism-based; conditions: in vivo
[7] = Clearance in mouse at 10 mg/kg, iv or po; format: ADME, organism-based; conditions: in vivo
[8] = target: T1, Tyrosine-protein kinase BTK; experiment: Inhibition of BTK in human whole blood assessed as suppression of BCR/anti-IgM/IgG-stimulated CD69 surface expression after 18 hrs with agitation by FITC-staining based FACS analysis; format: tissue-based
[9] = Drug metabolism in rat plasma assessed as compound-6 formation after 4 hrs by HPLC analysis; format: ADME, cell-free
How it was run: (§1)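 Atropisomer distribution was followed in plasma from multiple species incubated at 37 °C over 4 h.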

[10] = Drug level in rat plasma treated with 4-(3-(S)-(8-Fluoro-1-methyl-2,4-dioxo-1,2-dihydroquinazolin-3(4H)-yl)-2-methylphenyl)7-(2-hydroxypropan-2-yl)-9H-carbazole-1-carboxamide after 1 hr by HPLC analysis; format: ADME
How it was run: as §1

[11] = Stability of the compound in methanol at 37 degC after 3 days; format: physicochemical; conditions: 72 h
[12] = Stability of the compound in methanol at 37 degC assessed as kinetic half life; format: physicochemical
[13] = Drug metabolism in dog plasma assessed as compound-6 formation after 4 hrs by HPLC analysis; format: ADME, cell-free, Canis lupus familiaris
How it was run: as §1

[14] = Drug level in human plasma treated with 4-(3-(S)-(8-Fluoro-1-methyl-2,4-dioxo-1,2-dihydroquinazolin-3(4H)-yl)-2-methylphenyl)7-(2-hydroxypropan-2-yl)-9H-carbazole-1-carboxamide after 4 hrs by HPLC analysis; format: ADME
How it was run: as §1

[15] = Protein binding in human serum; format: ADME; conditions: read-out: PPB (converted)
[16] = AUC in mouse at 5 mg/kg; format: ADME, organism-based; conditions: in vivo
[17] = Drug metabolism in mouse plasma assessed as compound-6 formation after 4 hrs by HPLC analysis; format: ADME, cell-free
How it was run: as §1

[18] = Cmax in mouse at 5 mg/kg; format: ADME, organism-based; set-up: dose 5 mg/kg; conditions: in vivo
[19] = Drug level in cynomolgus monkey plasma treated with 4-(3-(S)-(8-Fluoro-1-methyl-2,4-dioxo-1,2-dihydroquinazolin-3(4H)-yl)-2-methylphenyl)7-(2-hydroxypropan-2-yl)-9H-carbazole-1-carboxamide after 4 hrs by HPLC analysis; format: ADME, Macaca fascicularis
How it was run: as §1

[20] = Drug level in mouse treated with 3-Chloro-4-(R)-(3-(S)-(8-fluoro-1-methyl-2,4-dioxo-1,2-dihydroquinazolin-3(4H)-yl)-2-methylphenyl)-7-(2-hydroxypropan-2-yl)-9H-carbazole-1-carboxamide assessed as compound formation; format: ADME; conditions: in vivo
[21] = Drug level in dog treated with 3-Chloro-4-(R)-(3-(S)-(8-fluoro-1-methyl-2,4-dioxo-1,2-dihydroquinazolin-3(4H)-yl)-2-methylphenyl)-7-(2-hydroxypropan-2-yl)-9H-carbazole-1-carboxamide assessed as compound formation; format: ADME, Canis lupus familiaris; conditions: in vivo
[22] = Drug level in rat treated with 3-Chloro-4-(R)-(3-(S)-(8-fluoro-1-methyl-2,4-dioxo-1,2-dihydroquinazolin-3(4H)-yl)-2-methylphenyl)-7-(2-hydroxypropan-2-yl)-9H-carbazole-1-carboxamide assessed as compound formation; format: ADME; conditions: in vivo
[23] = Stability of the compound in methanol at 37 degC after 5 days; format: physicochemical; conditions: 120 h
[24] = Stability in plasma (unknown origin) at 37 degC after 5 days; format: ADME, cell-free; conditions: 120 h
Mus musculus [25] = experiment: Anti-autoimmune activity in lupus prone NZB/WF1 mouse model assessed as protection against inflammatory infiltration at 10 mg/kg, po administered qd for 16 weeks; format: functional, organism-based
Mus musculus [26] = experiment: Anti-autoimmune activity in lupus prone NZB/WF1 mouse model assessed as protection against tubulo-interstitial nephritis at 10 mg/kg, po administered qd for 16 weeks; format: functional, organism-based
Mus musculus [27] = experiment: Anti-autoimmune activity in lupus prone NZB/WF1 mouse model assessed as protection against glomerular nephritis at 10 mg/kg, po administered qd for 16 weeks; format: functional, organism-based
Mus musculus [28] = experiment: Anti-autoimmune activity in lupus prone NZB/WF1 mouse model assessed as reduction in immune complex deposits at 10 mg/kg, po administered qd for 16 weeks; format: functional, organism-based
Mus musculus [29] = experiment: Anti-autoimmune activity in lupus prone NZB/WF1 mouse model assessed as protection from disease-related death at 30 mg/kg, po administered qd for 16 weeks; format: functional, organism-based
How it was run: (§2)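 Female NZB/WF1 mice, 24 weeks old, were randomized (n = 12 per group) after baseline body weight, proteinuria and serum dsDNA titers were measured. They were dosed by oral gavage once daily for 16 weeks in 80:20 PEG400/water vehicle, with prednisolone 10 mg/kg as the comparator arm. Health was monitored routinely, and weight, proteinuria and anti-dsDNA titers were measured every 3 weeks.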

Mus musculus [30] = experiment: Anti-autoimmune activity in lupus prone NZB/WF1 mouse model assessed as protection against glomerular nephritis at 30 mg/kg, po administered qd for 16 weeks; format: functional, organism-based
How it was run: as §2

Mus musculus [31] = experiment: Antiathritis activity in anticollagen antibody-induced arthritis BALB/c mouse model assessed as reduction in LPS-induced bone resorption in right hind paws at 5 and 20 mg/kg, po qd followed by LPS addition on day 3 measured after 11 days relative to control; format: functional, organism-based
Mus musculus [32] = experiment: Anti-autoimmune activity in lupus prone NZB/WF1 mouse model assessed as protection against tubulo-interstitial nephritis at 30 mg/kg, po administered qd for 16 weeks; format: functional, organism-based
How it was run: as §2

Mus musculus [33] = experiment: Anti-autoimmune activity in lupus prone NZB/WF1 mouse model assessed as reduction in immune complex deposits at 30 mg/kg, po administered qd for 16 weeks; format: functional, organism-based
How it was run: as §2

Mus musculus [34] = experiment: Antiathritis activity in anticollagen antibody-induced arthritis BALB/c mouse model assessed as reduction in LPS-induced inflammation in right hind paws at 5 and 20 mg/kg, po qd followed by LPS addition on day 3 measured after 11 days relative to control; format: functional, organism-based
Homo sapiens [35] = species on record: Homo sapiens; experiment: Inhibition of Na+ channel (unknown origin) at 10 uM at 4 Hz by patch clamp assay
Homo sapiens [36] = species on record: Homo sapiens; experiment: Inhibition of Ca2+ channel (unknown origin) at 10 uM by patch clamp assay
Mus musculus [37] = experiment: Anti-autoimmune activity in lupus prone NZB/WF1 mouse model assessed as protection against inflammatory infiltration at 30 mg/kg, po administered qd for 16 weeks; format: functional, organism-based
How it was run: as §2

Mus musculus [38] = experiment: Anti-autoimmune activity in lupus prone NZB/WF1 mouse model assessed as inhibition of increase in severe proteinuria at 30 mg/kg, po administered qd for 16 weeks; format: functional, organism-based
How it was run: as §2

Homo sapiens [39] = species on record: Homo sapiens; experiment: Inhibition of Na+ channel (unknown origin) at 10 uM at 1 Hz by patch clamp assay

T1 sequence (Q06187 whole entry): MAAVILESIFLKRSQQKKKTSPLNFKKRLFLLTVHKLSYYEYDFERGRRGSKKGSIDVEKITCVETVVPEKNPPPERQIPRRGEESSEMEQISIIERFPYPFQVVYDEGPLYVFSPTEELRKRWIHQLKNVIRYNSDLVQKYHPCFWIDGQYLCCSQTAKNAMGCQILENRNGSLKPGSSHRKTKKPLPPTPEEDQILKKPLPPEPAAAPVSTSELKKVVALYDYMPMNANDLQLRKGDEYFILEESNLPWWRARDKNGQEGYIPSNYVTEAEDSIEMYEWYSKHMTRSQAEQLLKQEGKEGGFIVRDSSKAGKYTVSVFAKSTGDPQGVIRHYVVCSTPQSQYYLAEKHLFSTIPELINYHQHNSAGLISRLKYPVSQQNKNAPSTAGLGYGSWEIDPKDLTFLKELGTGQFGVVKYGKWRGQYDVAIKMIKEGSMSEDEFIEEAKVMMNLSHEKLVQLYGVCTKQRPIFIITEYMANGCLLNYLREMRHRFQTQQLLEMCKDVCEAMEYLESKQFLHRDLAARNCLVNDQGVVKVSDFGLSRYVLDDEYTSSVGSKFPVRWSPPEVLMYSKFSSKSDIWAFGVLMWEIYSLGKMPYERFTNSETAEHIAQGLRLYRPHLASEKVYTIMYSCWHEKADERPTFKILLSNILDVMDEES

Structure (SMILES) | IC50 [1] | Ratio IC50 (Homo sapiens [2]) | IC50 [3] | Cmax [5] | AUC [6] | IC50 [8] | further results
Cc1c(-c2ccc(C(N)=O)c3[nH]c4c(c23)CC[C@@H](C(C)(C)O)C4)cccc1-n1c(=O)c2cccc(F)c2n(C)c1=O | 0.011 µM | 180 | 0.19 µM | – | – | – | –
Cc1c(-c2c(Cl)cc(C(N)=O)c3[nH]c4c(c23)CC[C@H](C(C)(C)O)C4)cccc1-n1c(=O)c2cccc(F)c2n(C)c1=O | – | – | – | 4.5 µM | 25 µM·h | – | CL [7]: 15%
Cc1c(-c2ccc(C(N)=O)c3[nH]c4cc(C(C)(C)O)ccc4c23)cccc1-n1c(=O)c2cccc(F)c2n(C)c1=O | – | – | – | – | – | – | Drug metabolism [9]: Metabolite_Notdetected; Drug uptake [10]: Active; Stability [11]: Stable; half-life [12]: 1.15 h; Drug metabolism [13]: Metabolite_Notdetected; Drug uptake [14]: Active; fraction unbound [15]: < 0.01; AUC [16]: 25 µM·h; Drug metabolism [17]: Metabolite_Notdetected; Cmax [18]: 2.2 µM; Drug uptake [19]: Active
Cc1c(-c2ccc(C(N)=O)c3[nH]c4cc(C(C)(C)O)ccc4c23)cccc1-n1cnc2ccccc2c1=O | – | – | – | – | 80 µM·h | – | –
Cc1c(-c2c(F)cc(C(N)=O)c3[nH]c4c(c23)CC[C@@H](C(C)(C)O)C4)cccc1-n1c(=O)c2cccc(F)c2n(C)c1=O | – | 910 | 0.036 µM | – | – | 0.15 µM | –
Cc1c(-c2ccc(C(N)=O)c3[nH]c4c(c23)CC[C@H](C(C)(C)O)C4)cccc1-n1c(=O)c2cccc(F)c2n(C)c1=O | 0.0027 µM | 740 | 0.063 µM | 3.6 µM | 16 µM·h | 0.38 µM | –
C[C@]12C=CC(=O)C=C1CC[C@@H]1[C@@H]2[C@@H](O)C[C@@]2(C)[C@H]1CC[C@]2(O)C(=O)CO | – | – | – | – | – | – | Activity (Mus musculus [25]): Active; Activity (Mus musculus [26]): Active; Activity (Mus musculus [27]): Active; Activity (Mus musculus [28]): Active
Cc1c(-c2c(F)cc(C(N)=O)c3[nH]c4c(c23)CC[C@H](C(C)(C)O)C4)cccc1-n1c(=O)c2cccc(F)c2n(C)c1=O (atropisomer R) | – | > 10000 | – | – | – | – | Activity (Mus musculus [29]): Active; Activity (Mus musculus [30]): Active; Activity (Mus musculus [31]): Active; Activity (Mus musculus [32]): Active; Activity (Mus musculus [33]): Active; Activity (Mus musculus [34]): Active; inhibition (Homo sapiens [35]): 13%; inhibition (Homo sapiens [36]): 40%; Activity (Mus musculus [37]): Active; inhibition (Mus musculus [38]): Active; inhibition (Homo sapiens [39]): 10%

The next lines start with results.

IC50 [1] | Ratio IC50 (Homo sapiens [2]) | IC50 [3] | Cmax [5] | AUC [6] | IC50 [8] | Structure (SMILES) | further results
– | – | – | 5.5 µM | 28 µM·h | – | Cc1c(-c2c(F)cc(C(N)=O)c3[nH]c4cc(C(C)(C)O)ccc4c23)cccc1-n1c(=O)c2cccc(F)c2n(C)c1=O | Drug metabolism [4]: Metabolite_Detected
– | 7100 | 0.006 µM | 0.12 µM | 0.31 µM·h | 0.12 µM | Cc1c(-c2c(C#N)cc(C(N)=O)c3[nH]c4cc(C(C)(C)O)ccc4c23)cccc1-n1c(=O)c2cccc(F)c2n(C)c1=O | –
0.00065 µM | – | 0.017 µM | 6.3 µM | 48 µM·h | 0.24 µM | Cc1cc(C(N)=O)c2[nH]c3cc(C(C)(C)O)ccc3c2c1-c1cccc(-n2c(=O)c3cccc(F)c3n(C)c2=O)c1C | –
0.0016 µM | – | – | – | – | – | Cc1c(-c2c(Cl)cc(C(N)=O)c3[nH]c4cc(C(C)(C)O)ccc4c23)cccc1-n1c(=O)[nH]c2c(F)cccc2c1=O | Drug metabolism [20]: Metabolite_Detected; Drug metabolism [21]: Metabolite_Detected; Drug metabolism [22]: Metabolite_Detected
– | – | – | 4.7 µM | 41 µM·h | – | Cc1c(-c2c(Cl)cc(C(N)=O)c3[nH]c4cc(C(C)(C)O)ccc4c23)cccc1-n1c(=O)c2cccc(F)c2n(C)c1=O | Stability [23]: Stable; Stability [24]: Stable
0.0026 µM | – | – | – | – | 0.46 µM | Cc1c(-c2ccc(C(N)=O)c3[nH]c4cc(C(C)(C)O)ccc4c23)cccc1-n1c(=O)c2ccccc2n(C)c1=O | Stability [11]: Stable
0.025 µM | – | 0.75 µM | – | – | – | Cc1c(-c2c(F)cc(C(N)=O)c3[nH]c4c(c23)CC[C@H](C(C)(C)O)C4)cccc1-n1c(=O)c2cccc(F)c2n(C)c1=O [BMS-986142] | –
